{
  "source": "ChEMBL document CHEMBL4689842",
  "about": "“EUbOPEN Chemogenomics Library wave 1” (2021)",
  "tested_on": "U2OS",
  "assay": "Multiplex assay against U2OS",
  "type": "toxicity, cell-based",
  "conditions": "human",
  "procedure,_shortened": "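Cells stained live at seeding with Hoechst33342, BioTracker Green Microtubule Cytoskeleton Dye, MitoTracker Red and Annexin V Alexa Fluor 680 were imaged on a CQ1 microscope at 37°C and 5% CO2 after compound addition. Their classification by CellPathfinder machine-learning gating ran from Hoechst high-intensity objects versus normal cells, to healthy, pyknosed or fragmented nuclei among normal cells, to mitotic or apoptotic among pyknosed cells. Tubulin, mitochondrial-mass and membrane-permeability phenotypes are per cents of healthy-nucleus cells.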",
  "key": {"[1]": {"conditions": "12 h, 1 µM, compound concentration 1 uM, replicate 1"}, "[2]": {"conditions": "12 h, 1 µM, compound concentration 1 uM, replicate 2"}, "[3]": {"conditions": "12 h, 10 µM, compound concentration 10 uM, replicate 1"}, "[4]": {"conditions": "12 h, 10 µM, compound concentration 10 uM, replicate 2"}, "[5]": {"conditions": "24 h, 1 µM, compound concentration 1 uM, replicate 1"}, "[6]": {"conditions": "24 h, 1 µM, compound concentration 1 uM, replicate 2"}, "[7]": {"conditions": "24 h, 10 µM, compound concentration 10 uM, replicate 1"}, "[8]": {"conditions": "24 h, 10 µM, compound concentration 10 uM, replicate 2"}},
  "data": [
    {"compound": "CC(C)CC(=O)Nc1[nH]nc2c1CN(C(=O)C1CCN(C)CC1)C2(C)C", "note": "[PHA-793887]", "values": [
      {"measurement": "Population Apoptotic (%)", "setting": "[1]", "result": 25, "unit": "%"},
      {"measurement": "Population Fragmented Nuclei (%)", "setting": "[1]", "result": 3, "unit": "%"},
      {"measurement": "Population Healthy Nuclei (%)", "setting": "[1]", "result": 92, "unit": "%"},
      {"measurement": "Population Hoechst High Intensity Objects (%)", "setting": "[1]", "result": 1, "unit": "%"},
      {"measurement": "Population Membrane Permeable-Phenotype (%)", "setting": "[1]", "result": 8, "unit": "%"},
      {"measurement": "Population Mitochondria Different-Phenotype (%)", "setting": "[1]", "result": 30, "unit": "%"},
      {"measurement": "Population Mitotic Cells (%)", "setting": "[1]", "result": 75, "unit": "%"},
      {"measurement": "Population Normal (%)", "setting": "[1]", "result": 98, "unit": "%"},
      {"measurement": "Population Tubulin-Different-Phenotype (%)", "setting": "[1]", "result": 30, "unit": "%"},
      {"measurement": "Total Cell Count", "setting": "[1]", "result": 161},
      {"measurement": "Population Apoptotic (%)", "setting": "[2]", "result": 20, "unit": "%"},
      {"measurement": "Population Fragmented Nuclei (%)", "setting": "[2]", "result": 8, "unit": "%"},
      {"measurement": "Population Healthy Nuclei (%)", "setting": "[2]", "result": 87, "unit": "%"},
      {"measurement": "Population Hoechst High Intensity Objects (%)", "setting": "[2]", "result": 11, "unit": "%"},
      {"measurement": "Population Membrane Permeable-Phenotype (%)", "setting": "[2]", "result": 9, "unit": "%"},
      {"measurement": "Population Mitochondria Different-Phenotype (%)", "setting": "[2]", "result": 39, "unit": "%"},
      {"measurement": "Population Mitotic Cells (%)", "setting": "[2]", "result": 80, "unit": "%"},
      {"measurement": "Population Normal (%)", "setting": "[2]", "result": 88, "unit": "%"},
      {"measurement": "Population Pyknosed Nuclei (%)", "setting": "[2]", "result": 4, "unit": "%"},
      {"measurement": "Population Tubulin-Different-Phenotype (%)", "setting": "[2]", "result": 35, "unit": "%"},
      {"measurement": "Total Cell Count", "setting": "[2]", "result": 87},
      {"measurement": "Population Apoptotic (%)", "setting": "[3]", "result": 72, "unit": "%"},
      {"measurement": "Population Fragmented Nuclei (%)", "setting": "[3]", "result": 17, "unit": "%"},
      {"measurement": "Population Healthy Nuclei (%)", "setting": "[3]", "result": 68, "unit": "%"},
      {"measurement": "Population Hoechst High Intensity Objects (%)", "setting": "[3]", "result": 3, "unit": "%"},
      {"measurement": "Population Membrane Permeable-Phenotype (%)", "setting": "[3]", "result": 12, "unit": "%"},
      {"measurement": "Population Mitochondria Different-Phenotype (%)", "setting": "[3]", "result": 29, "unit": "%"},
      {"measurement": "Population Mitotic Cells (%)", "setting": "[3]", "result": 28, "unit": "%"},
      {"measurement": "Population Normal (%)", "setting": "[3]", "result": 96, "unit": "%"},
      {"measurement": "Population Pyknosed Nuclei (%)", "setting": "[3]", "result": 13, "unit": "%"},
      {"measurement": "Population Tubulin-Different-Phenotype (%)", "setting": "[3]", "result": 32, "unit": "%"},
      {"measurement": "Total Cell Count", "setting": "[3]", "result": 188},
      {"measurement": "Population Apoptotic (%)", "setting": "[4]", "result": 50, "unit": "%"},
      {"measurement": "Population Fragmented Nuclei (%)", "setting": "[4]", "result": 11, "unit": "%"},
      {"measurement": "Population Healthy Nuclei (%)", "setting": "[4]", "result": 78, "unit": "%"},
      {"measurement": "Population Hoechst High Intensity Objects (%)", "setting": "[4]", "result": 14, "unit": "%"},
      {"measurement": "Population Membrane Permeable-Phenotype (%)", "setting": "[4]", "result": 21, "unit": "%"},
      {"measurement": "Population Mitochondria Different-Phenotype (%)", "setting": "[4]", "result": 34, "unit": "%"},
      {"measurement": "Population Mitotic Cells (%)", "setting": "[4]", "result": 50, "unit": "%"},
      {"measurement": "Population Normal (%)", "setting": "[4]", "result": 85, "unit": "%"},
      {"measurement": "Population Pyknosed Nuclei (%)", "setting": "[4]", "result": 10, "unit": "%"},
      {"measurement": "Population Tubulin-Different-Phenotype (%)", "setting": "[4]", "result": 26, "unit": "%"},
      {"measurement": "Total Cell Count", "setting": "[4]", "result": 136},
      {"measurement": "Population Apoptotic (%)", "setting": "[5]", "result": 22, "unit": "%"},
      {"measurement": "Population Fragmented Nuclei (%)", "setting": "[5]", "result": 5, "unit": "%"},
      {"measurement": "Population Healthy Nuclei (%)", "setting": "[5]", "result": 91, "unit": "%"},
      {"measurement": "Population Hoechst High Intensity Objects (%)", "setting": "[5]", "result": 1, "unit": "%"},
      {"measurement": "Population Membrane Permeable-Phenotype (%)", "setting": "[5]", "result": 3, "unit": "%"},
      {"measurement": "Population Mitochondria Different-Phenotype (%)", "setting": "[5]", "result": 24, "unit": "%"},
      {"measurement": "Population Mitotic Cells (%)", "setting": "[5]", "result": 77, "unit": "%"},
      {"measurement": "Population Normal (%)", "setting": "[5]", "result": 98, "unit": "%"},
      {"measurement": "Population Pyknosed Nuclei (%)", "setting": "[5]", "result": 3, "unit": "%"},
      {"measurement": "Population Tubulin-Different-Phenotype (%)", "setting": "[5]", "result": 29, "unit": "%"},
      {"measurement": "Total Cell Count", "setting": "[5]", "result": 148},
      {"measurement": "Population Apoptotic (%)", "setting": "[6]", "result": 50, "unit": "%"},
      {"measurement": "Population Fragmented Nuclei (%)", "setting": "[6]", "result": 9, "unit": "%"},
      {"measurement": "Population Healthy Nuclei (%)", "setting": "[6]", "result": 85, "unit": "%"},
      {"measurement": "Population Hoechst High Intensity Objects (%)", "setting": "[6]", "result": 2, "unit": "%"},
      {"measurement": "Population Membrane Permeable-Phenotype (%)", "setting": "[6]", "result": 9, "unit": "%"},
      {"measurement": "Population Mitochondria Different-Phenotype (%)", "setting": "[6]", "result": 43, "unit": "%"},
      {"measurement": "Population Mitotic Cells (%)", "setting": "[6]", "result": 50, "unit": "%"},
      {"measurement": "Population Normal (%)", "setting": "[6]", "result": 97, "unit": "%"},
      {"measurement": "Population Pyknosed Nuclei (%)", "setting": "[6]", "result": 4, "unit": "%"},
      {"measurement": "Population Tubulin-Different-Phenotype (%)", "setting": "[6]", "result": 34, "unit": "%"},
      {"measurement": "Total Cell Count", "setting": "[6]", "result": 82},
      {"measurement": "Population Apoptotic (%)", "setting": "[7]", "result": 72, "unit": "%"},
      {"measurement": "Population Fragmented Nuclei (%)", "setting": "[7]", "result": 9, "unit": "%"},
      {"measurement": "Population Healthy Nuclei (%)", "setting": "[7]", "result": 73, "unit": "%"},
      {"measurement": "Population Hoechst High Intensity Objects (%)", "setting": "[7]", "result": 4, "unit": "%"},
      {"measurement": "Population Membrane Permeable-Phenotype (%)", "setting": "[7]", "result": 24, "unit": "%"},
      {"measurement": "Population Mitochondria Different-Phenotype (%)", "setting": "[7]", "result": 45, "unit": "%"},
      {"measurement": "Population Mitotic Cells (%)", "setting": "[7]", "result": 27, "unit": "%"},
      {"measurement": "Population Normal (%)", "setting": "[7]", "result": 95, "unit": "%"},
      {"measurement": "Population Pyknosed Nuclei (%)", "setting": "[7]", "result": 17, "unit": "%"},
      {"measurement": "Population Tubulin-Different-Phenotype (%)", "setting": "[7]", "result": 33, "unit": "%"},
      {"measurement": "Total Cell Count", "setting": "[7]", "result": 287},
      {"measurement": "Population Apoptotic (%)", "setting": "[8]", "result": 55, "unit": "%"},
      {"measurement": "Population Fragmented Nuclei (%)", "setting": "[8]", "result": 19, "unit": "%"},
      {"measurement": "Population Healthy Nuclei (%)", "setting": "[8]", "result": 69, "unit": "%"},
      {"measurement": "Population Hoechst High Intensity Objects (%)", "setting": "[8]", "result": 16, "unit": "%"},
      {"measurement": "Population Membrane Permeable-Phenotype (%)", "setting": "[8]", "result": 21, "unit": "%"},
      {"measurement": "Population Mitochondria Different-Phenotype (%)", "setting": "[8]", "result": 36, "unit": "%"},
      {"measurement": "Population Mitotic Cells (%)", "setting": "[8]", "result": 44, "unit": "%"},
      {"measurement": "Population Normal (%)", "setting": "[8]", "result": 83, "unit": "%"},
      {"measurement": "Population Pyknosed Nuclei (%)", "setting": "[8]", "result": 10, "unit": "%"},
      {"measurement": "Population Tubulin-Different-Phenotype (%)", "setting": "[8]", "result": 29, "unit": "%"},
      {"measurement": "Total Cell Count", "setting": "[8]", "result": 172}
    ]}
  ]
}
